# From paper PMC5116011 (The Journal of antibiotics, 2016)
# Where two headings read alike, the source gives them in different places.
# Legend:
# E. faecalis ATCC33186 = experiment: MIC, microbroth dilution in Mueller-Hinton broth; assay type: cell-based; conditions: Enterococcus faecalis, ATCC33186, read-out: MIC EF
# In short: (§1)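 CLSI broth microdilution in cation-adjusted Mueller-Hinton broth. Inocula were grown from MH agar colonies in MH broth, with a final inoculum of 10^5 CFU/ml. Test compound final range was 200–0.2 µg/ml, incubated 37°C for 18–20 h. MIC was the lowest concentration preventing visible growth. Runs were at least duplicate, and the mean MIC was reported.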
# S. pyogenes ATCC700294 = experiment: MIC, microbroth dilution in Mueller-Hinton broth; assay type: cell-based; conditions: Streptococcus pyogenes, ATCC700294, read-out: MIC SPy
# In short: as §1
# S. pneumoniae R6 = experiment: MIC, microbroth dilution in Mueller-Hinton broth; assay type: cell-based; conditions: Streptococcus pneumoniae, R6, read-out: MIC SP
# In short: as §1
# B. anthracis sterne = experiment: microbe, parasite or virus in culture; assay type: cell-based; conditions: Bacillus anthracis, read-out: MIC BA
# B. subtilis ATCC23857 = experiment: MIC, microbroth dilution in Mueller-Hinton broth; assay type: cell-based; conditions: Bacillus subtilis, ATCC23857, read-out: MIC BS
# In short: as §1
# [1] = test system: S. aureus -ATCC29213 (MSSA); experiment: MIC, microbroth dilution in Mueller-Hinton broth; assay type: cell-based; conditions: Staphylococcus aureus, read-out: MIC MSSA
# In short: as §1
# S. aureus NRS 70 (MRSA) = experiment: MIC, microbroth dilution in Mueller-Hinton broth; assay type: cell-based; conditions: Staphylococcus aureus, MRSA|NRS70, read-out: MIC MRSA
# In short: as §1
# E. coli BW25113 = experiment: MIC, microbroth dilution in Mueller-Hinton broth; assay type: cell-based, Escherichia coli; conditions: for MIC EC MH+BP/CCCP / MIC EC +: E. coli BW25113; for MIC EC MH+BP/CCCP: MH broth with 30 µg/ml 2,2′-bipyridyl and 50 µg/ml CCCP; for MIC EC +: with clavulanic acid (6µg/ml); for MIC: Escherichia coli, BW25113, read-out: MIC EC, E. coli BW25113, Mueller-Hinton broth (Table 2)
# [2] = test system: E. coli BW25113 ΔtolC derivative JW5503-1; experiment: MIC, microbroth dilution in Mueller-Hinton broth; assay type: cell-based, Escherichia coli; conditions: for MIC: Escherichia coli
# P. vulgaris ATCC 33420 = experiment: MIC, microbroth dilution in Mueller-Hinton broth; assay type: cell-based; conditions: Proteus vulgaris, ATCC33420, read-out: MIC PV
# P. mirabilis ATCC 25933 = experiment: MIC, microbroth dilution in Mueller-Hinton broth; assay type: cell-based; conditions: Proteus mirabilis, ATCC25933, read-out: MIC PM
# P. aeruginosa PA01 = experiment: MIC, microbroth dilution in Mueller-Hinton broth; assay type: cell-based, Pseudomonas aeruginosa; conditions: for MIC PA MH+BP/CCCP / MIC PA +: P. aeruginosa PA01; for MIC PA MH+BP/CCCP: MH broth with 30 µg/ml 2,2′-bipyridyl and 50 µg/ml CCCP; for MIC PA +: with clavulanic acid (6µg/ml); for MIC: Pseudomonas aeruginosa
# [3] = test system: E. coli BW25113 ΔampC derivative JW4111-2; assay type: cell-based, Escherichia coli; conditions: for MIC: Escherichia coli, BW25113, read-out: MIC ECΔampC −
# [4] = BW25113, read-out: MIC ECΔtolC MH
# [5] = BW25113, read-out: MIC ECΔtolC MH+BP
SMILES,MIC (E. faecalis ATCC33186) [µg/mL],MIC (S. pyogenes ATCC700294) [µg/mL],MIC (S. pneumoniae R6) [µg/mL],MIC (B. anthracis sterne) [µg/mL],MIC (B. subtilis ATCC23857) [µg/mL],MIC [1] [µg/mL],MIC (S. aureus NRS 70 (MRSA)) [µg/mL],MIC EC MH+BP/CCCP (E. coli BW25113) [µg/mL],MIC EC + (E. coli BW25113) [µg/mL],MIC (E. coli BW25113) [µg/mL],"MIC ([2]; BW25113, read-out: MIC ECΔtolC) [µg/mL]","MIC [2, 4] [µg/mL]","MIC [2, 5] [µg/mL]",MIC (P. vulgaris ATCC 33420) [µg/mL],MIC (P. mirabilis ATCC 25933) [µg/mL],MIC PA MH+BP/CCCP (P. aeruginosa PA01) [µg/mL],"MIC (P. aeruginosa PA01; PA01, read-out: MIC PA) [µg/mL]","MIC (P. aeruginosa PA01; PA01, read-out: MIC PA MH) [µg/mL]","MIC (P. aeruginosa PA01; PA01, read-out: MIC PA MH+BP) [µg/mL]","MIC (P. aeruginosa PA01; PA01, read-out: MIC PA MH+CCCP) [µg/mL]",also measured
CC1(C)SC2C(NC(=O)C(NC(=O)C3=C(O)CNC3=O)c3ccccc3)C(=O)N2C1C(=O)O (stereo not shown) [Compound 2743],12.5,< 0.2,< 0.2,0.78,0.78,0.78,25,12.5,12.5,200,12.5,12.5,6.25,100,3.13,3.13,25,25,12.5,6.25,"MIC ECΔtolC MH+BP/CCCP ([2]; {}): 1.56 µg/mL; MIC ECΔtolC MH+CCCP ([2]; {}): 3.13 µg/mL; MIC PA + (P. aeruginosa PA01): 12.5 µg/mL; MIC (P. aeruginosa PA01; PA01, read-out: MIC PA −): 25 µg/mL; MIC [3]: 12.5 µg/mL; MIC ECΔampC + [3]: 6.25 µg/mL"
CC(C)C1NC(=O)C(C(=O)NC(C(=O)NC2C(=O)N3C2SC(C)(C)C3C(=O)O)c2ccccc2)=C1O (stereo not shown) [Compound 2744],12.5,0.78,0.39,6.25,3.13,1.56,25,25,25,100,3.13,3.13,3.13,12.5,12.5,25,25,25,50,12.5,"MIC ECΔtolC MH+BP/CCCP ([2]; {}): 0.78 µg/mL; MIC ECΔtolC MH+CCCP ([2]; {}): 1.56 µg/mL; MIC PA + (P. aeruginosa PA01): 25 µg/mL; MIC (P. aeruginosa PA01; PA01, read-out: MIC PA −): 25 µg/mL; MIC ECΔampC + [3]: 12.5 µg/mL"
CC1(C)SC2C(NC(=O)C(NC(=O)C3=C(O)C(c4ccccc4)NC3=O)c3ccccc3)C(=O)N2C1C(=O)O (stereo not shown) [Compound 2745],12.5,0.78,0.39,6.25,3.13,0.78,25,12.5,12.5,100,3.13,3.13,1.56,12.5,3.13,12.5,25,25,50,12.5,"MIC ECΔtolC MH+BP/CCCP ([2]; {}): 0.78 µg/mL; MIC ECΔtolC MH+CCCP ([2]; {}): 1.56 µg/mL; MIC PA + (P. aeruginosa PA01): 25 µg/mL; MIC (P. aeruginosa PA01; PA01, read-out: MIC PA −): 25 µg/mL; MIC [3]: 6.25 µg/mL; MIC ECΔampC + [3]: 6.25 µg/mL"
CC1NC(=O)C(C(=O)NC(C(=O)NC2C(=O)N3C2SC(C)(C)C3C(=O)O)c2ccccc2)=C1O (stereo not shown) [Compound 2746],25,0.39,0.39,1.56,3.13,1.56,50,12.5,50,200,,,6.25,100,3.13,12.5,50,50,50,12.5,"MIC ECΔtolC MH+BP/CCCP ([2]; {}): 1.56 µg/mL; MIC ECΔtolC MH+CCCP ([2]; {}): 3.13 µg/mL; MIC PA + (P. aeruginosa PA01): 25 µg/mL; MIC (P. aeruginosa PA01; PA01, read-out: MIC PA −): 50 µg/mL; MIC [3]: 50 µg/mL; MIC ECΔampC + [3]: 25 µg/mL"
"CC1(C)S[C@@H]2[C@H](NC(=O)C(C(=O)O)c3ccccc3)C(=O)N2[C@H]1C(=O)O (stereo partly shown) [carbenicillin, reference compound]",3.13,< 0.2,< 0.2,< 0.2,< 0.2,< 0.2,6.25,0.78,,100,0.09,1.56,0.56,100,1.56,1.56,100,200,50,25,"MIC ECΔtolC MH+CCCP ([2]; E. coli BW25113 ΔtolC JW5503-1, MH broth containing 50 µg/ml CCCP): 0.78 µg/mL"
